# According to ChEMBL document CHEMBL3124926, “Identification of highly efficacious glucocorticoid receptor agonists with a potential for reduced clinical bone side effects” (J Med Chem, 2014):
# Experiments:
# Progesterone receptor = target: T1, Progesterone receptor (Homo sapiens, UniProt P06401); assay: Competitive binding affinity to progesterone receptor (unknown origin) expressed in baculovirus-infected cell system after 1 hr by fluorescence polarization assay in presence of tetramethylrhodamine-labeled RU-486
# T1 sequence (P06401 whole entry): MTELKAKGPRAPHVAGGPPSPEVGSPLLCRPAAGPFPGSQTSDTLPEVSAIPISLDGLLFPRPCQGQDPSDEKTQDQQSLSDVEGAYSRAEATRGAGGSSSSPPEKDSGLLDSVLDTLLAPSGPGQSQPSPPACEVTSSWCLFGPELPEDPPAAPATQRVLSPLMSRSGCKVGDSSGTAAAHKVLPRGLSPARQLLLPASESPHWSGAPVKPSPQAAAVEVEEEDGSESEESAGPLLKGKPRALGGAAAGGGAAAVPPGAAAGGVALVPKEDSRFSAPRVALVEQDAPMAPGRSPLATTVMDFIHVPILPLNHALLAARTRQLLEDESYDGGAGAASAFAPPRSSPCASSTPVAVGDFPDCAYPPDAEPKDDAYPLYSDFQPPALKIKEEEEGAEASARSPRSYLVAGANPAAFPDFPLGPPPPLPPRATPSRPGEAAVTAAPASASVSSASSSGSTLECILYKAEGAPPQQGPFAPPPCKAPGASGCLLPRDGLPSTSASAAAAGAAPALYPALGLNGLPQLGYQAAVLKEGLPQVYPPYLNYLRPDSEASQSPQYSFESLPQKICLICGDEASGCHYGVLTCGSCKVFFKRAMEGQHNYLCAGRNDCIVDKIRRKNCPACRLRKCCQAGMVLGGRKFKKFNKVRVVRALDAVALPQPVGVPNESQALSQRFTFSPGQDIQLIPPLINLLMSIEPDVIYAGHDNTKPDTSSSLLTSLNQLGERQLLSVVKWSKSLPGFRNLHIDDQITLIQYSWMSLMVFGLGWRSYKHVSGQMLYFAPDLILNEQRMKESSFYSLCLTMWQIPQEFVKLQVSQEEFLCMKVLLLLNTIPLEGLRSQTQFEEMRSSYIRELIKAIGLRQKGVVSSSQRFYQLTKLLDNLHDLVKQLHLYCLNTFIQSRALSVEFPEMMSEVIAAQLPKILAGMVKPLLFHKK
# How it was run: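 PR from lysate of insect cells infected with receptor baculovirus alone, diluted 13-fold. Probe 5 nM tetramethylrhodamine-labeled RU-486 in pH 7.4 TES/KCl/molybdate buffer with 1% DMSO. 1 h at room temperature in the dark, then fluorescence polarization (ex 550/em 580 nm). Background set with 2 μM RU-486. IC50 from duplicate 11-point curves, four-parameter logistic fit, mean of at least two determinations.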
# [1] = target: T2, Mineralocorticoid receptor (Homo sapiens, UniProt P08235); assay: Competitive binding affinity to mineralocorticoid receptor (unknown origin) expressed in baculovirus-infected cell system after 1 hr by fluorescence polarization assay in presence of tetramethylrhodamine-labeled dexamethasone
# T2 sequence (P08235 whole entry): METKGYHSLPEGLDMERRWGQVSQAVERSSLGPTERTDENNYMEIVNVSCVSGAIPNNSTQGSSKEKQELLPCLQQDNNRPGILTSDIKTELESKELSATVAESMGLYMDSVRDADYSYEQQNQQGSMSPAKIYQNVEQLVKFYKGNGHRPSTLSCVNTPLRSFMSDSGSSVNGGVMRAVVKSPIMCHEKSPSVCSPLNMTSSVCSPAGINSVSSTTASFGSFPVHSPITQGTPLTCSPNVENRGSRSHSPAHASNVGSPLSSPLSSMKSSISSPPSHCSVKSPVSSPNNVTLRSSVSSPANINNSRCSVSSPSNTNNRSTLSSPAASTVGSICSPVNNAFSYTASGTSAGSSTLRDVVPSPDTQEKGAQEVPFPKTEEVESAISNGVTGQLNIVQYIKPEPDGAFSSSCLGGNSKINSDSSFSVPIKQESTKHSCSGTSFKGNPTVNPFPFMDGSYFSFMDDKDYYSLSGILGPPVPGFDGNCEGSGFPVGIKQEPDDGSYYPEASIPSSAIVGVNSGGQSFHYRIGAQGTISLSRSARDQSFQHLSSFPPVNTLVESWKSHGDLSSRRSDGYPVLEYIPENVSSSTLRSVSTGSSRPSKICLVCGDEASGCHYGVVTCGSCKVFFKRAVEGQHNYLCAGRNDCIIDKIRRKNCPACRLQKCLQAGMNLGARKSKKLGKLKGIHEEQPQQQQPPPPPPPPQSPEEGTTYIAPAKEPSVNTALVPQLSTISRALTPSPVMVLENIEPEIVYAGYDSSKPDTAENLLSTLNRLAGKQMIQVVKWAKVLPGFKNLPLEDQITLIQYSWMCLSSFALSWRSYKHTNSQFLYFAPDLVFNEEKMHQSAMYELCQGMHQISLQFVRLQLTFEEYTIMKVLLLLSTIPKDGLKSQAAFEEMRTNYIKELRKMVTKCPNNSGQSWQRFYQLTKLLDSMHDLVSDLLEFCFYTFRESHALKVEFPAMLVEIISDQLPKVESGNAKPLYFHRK
# How it was run: (§1)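 Lysates of baculovirus-infected insect cells co-expressing receptor with HSP-70, HSP-90 and p23 (GR diluted 300-fold, MR 17-fold). Probe 5 nM tetramethylrhodamine-dexamethasone in TES/KCl/molybdate/EDTA/CHAPS/glycerol/DTT buffer, pH 7.4, 1% DMSO. 1 h at room temperature in the dark; fluorescence polarization read (ex 550/em 580 nm). Background set with 2 μM dexamethasone. IC50 from duplicate 11-point curves, four-parameter fit, mean of at least two determinations.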
# Glucocorticoid receptor [2] = target: T3, Glucocorticoid receptor (Homo sapiens, UniProt P04150); assay: Transrepression activity at glucocorticoid receptor in human fibroblasts assessed as inhibition of IL-1-induced IL-6 production after 18 to 24 hrs
# T3 sequence (P04150 whole entry): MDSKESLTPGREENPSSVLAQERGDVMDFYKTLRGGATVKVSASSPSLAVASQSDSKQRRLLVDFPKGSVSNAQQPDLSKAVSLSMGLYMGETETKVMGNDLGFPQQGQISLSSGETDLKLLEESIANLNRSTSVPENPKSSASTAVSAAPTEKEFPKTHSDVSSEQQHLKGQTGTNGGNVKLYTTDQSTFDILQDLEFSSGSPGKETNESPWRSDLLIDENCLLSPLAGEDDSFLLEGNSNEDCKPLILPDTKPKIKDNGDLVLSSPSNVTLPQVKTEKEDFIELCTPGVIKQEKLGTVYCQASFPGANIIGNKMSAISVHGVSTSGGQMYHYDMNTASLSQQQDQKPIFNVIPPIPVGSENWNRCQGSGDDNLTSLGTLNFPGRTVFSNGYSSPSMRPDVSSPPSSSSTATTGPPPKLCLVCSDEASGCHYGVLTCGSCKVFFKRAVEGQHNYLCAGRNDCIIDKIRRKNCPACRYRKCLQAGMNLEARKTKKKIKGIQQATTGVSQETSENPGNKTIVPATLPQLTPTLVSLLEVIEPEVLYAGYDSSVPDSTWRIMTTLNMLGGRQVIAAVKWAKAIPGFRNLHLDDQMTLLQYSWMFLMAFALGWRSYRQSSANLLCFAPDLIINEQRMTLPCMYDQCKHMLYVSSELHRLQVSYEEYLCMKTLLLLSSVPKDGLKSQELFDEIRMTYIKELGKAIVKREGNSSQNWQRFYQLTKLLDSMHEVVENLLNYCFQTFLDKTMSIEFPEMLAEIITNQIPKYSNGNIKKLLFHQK
# How it was run: (§2)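 Human foreskin fibroblasts grown in Iscove's medium with 10% charcoal/dextran-treated FBS, plated at 20000/well two days before. Medium replaced, then compound (0.4% DMSO final) and recombinant human IL-1 (1 ng/mL final) added. 18–24 h at 37 °C; IL-6 in medium quantified by electrochemiluminescence, DELFIA or ELISA. IC50 by four-parameter fit of duplicate 11-point curves. Efficacy relative to dexamethasone (100%); top concentration 2 μM.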
# Glucocorticoid receptor [3] = target: T3, Glucocorticoid receptor; assay: Competitive binding affinity to glucocorticoid receptor (unknown origin) expressed in baculovirus-infected cell system after 1 hr by fluorescence polarization assay in presence of tetramethylrhodamine-labeled dexamethasone; how it was run: as §1
# [4] = target: T4, Glucocorticoid receptor (Homo sapiens) (UniProt P04150); assay: Agonist activity at glucocorticoid receptor in human […] cells assessed as suppression of vitamin D-induced osteocalcin production at 2 uM after 48 hrs by Gla-type osteocalcin ELISA relative to dexomethasone; assay type: cell-based
# T4 sequence (whole entry): T3 sequence (P04150 whole entry)
# How it was run: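 MG-63 human osteosarcoma cells plated at 20000/well in DMEM/F-12 with 1% charcoal-filtered FBS and 10 μg/mL vitamin C. Medium refreshed next day, then vitamin D (10 nM final) added with compound (2 × 10−6 to 10−10 M), duplicates. Incubated 48 h at 37 °C; supernatant osteocalcin measured by Gla-type ELISA. Vitamin D-only wells = 100%. Max efficacy at 2 μM is relative to dexamethasone (100%).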
# [5] = target: T4, Glucocorticoid receptor (Homo sapiens); assay: Transrepression activity at glucocorticoid receptor in human fibroblasts assessed as inhibition of IL-1-induced IL-6 production at 2 uM after 18 to 24 hrs relative to dexomethasone; how it was run: as §2
# [6] = target: T4, Glucocorticoid receptor (Homo sapiens); assay: Agonist activity at glucocorticoid receptor in human HeLa cells transfected with luciferase gene linked to MMTV promoter assessed as induction of luciferase transactivation activity at 2 uM after 6 hrs by luminescence assay; assay type: cell-based
# How it was run: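 HeLa cells stably carrying an MMTV-luciferase construct, plated the day before at 25000/well in DMEM with 3% FBS. Medium replaced, then compound added (0.2% DMSO final); 1 μM dexamethasone wells = 100% induction, vehicle = background. Incubated 6 h at 37 °C, 5% CO2. Luminescence read after lysis; activation expressed as % of positive control. Top concentration 2 μM.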
IC50 (Progesterone receptor) [nM],IC50 [1] [nM],IC50 (Glucocorticoid receptor [2]) [nM],IC50 (Glucocorticoid receptor [3]) [nM],Emax [4] [%],Emax [5] [%],Emax [6] [%],SMILES
> 2000,> 2000,> 2000,57,–,–,–,Cc1ccc(F)cc1C(C)(C)CC(O)(Cc1cc2nccnc2[nH]1)C(F)(F)F (racemic)
> 2000,> 2000,–,840,–,–,–,CC(C)(CC(O)(Cc1cc2ncncc2[nH]1)C(F)(F)F)c1cccc(S(C)(=O)=O)c1 (racemic)
–,–,–,–,45,–,–,COc1ccc(-c2cncnc2)cc1C(C)(C)C[C@@](O)(Cc1cc2ccncc2[nH]1)C(F)(F)F
490,83,5,3,81,–,–,Cc1ccc(F)cc1C(C)(C)CC(O)(Cc1cc2cnncc2[nH]1)C(F)(F)F (racemic)
1400,170,15,5,–,84,–,Cc1ccc(F)cc1C(C)(C)CC(O)(Cc1cc2nc(N3CCOCC3)ncc2[nH]1)C(F)(F)F (racemic)
> 2000,> 2000,170,11,–,82,–,Cc1ccc(F)cc1C(C)(C)CC(O)(Cc1cc2nc(-c3ccccc3)cnc2[nH]1)C(F)(F)F (configuration not stated)
> 2000,> 2000,560,26,–,50,–,Cc1ccc(F)cc1C(C)(C)CC(O)(Cc1cc2nc(C(C)C)ncc2[nH]1)C(F)(F)F (racemic)
> 2000,1100,44,13,–,69,–,Cc1ccccc1C(C)(C)CC(O)(Cc1cc2ncncc2[nH]1)C(F)(F)F (racemic)
> 2000,> 2000,21,24,43,92,–,CC(C)(CC(O)(Cc1cc2ncncc2[nH]1)C(F)(F)F)c1ccccc1S(C)(=O)=O (racemic)
> 2000,> 2000,21,9,–,85,5,COc1ccc(F)cc1C(C)(C)CC(O)(Cc1cc2ncncc2[nH]1)C(F)(F)F (racemic)
–,–,–,–,68,–,–,CC(C)(C[C@@](O)(Cc1cc2ccncc2[nH]1)C(F)(F)F)c1cc(F)ccc1O
1450,160,10,4,–,82,–,COc1ccc(F)cc1C(C)(C)CC(O)(Cc1cc2cncnc2[nH]1)C(F)(F)F (racemic)
> 2000,> 2000,130,18,–,76,–,Cc1ccc(F)cc1C(C)(C)CC(O)(Cc1cc2nc(N3CCCC3)ncc2[nH]1)C(F)(F)F (racemic)
> 2000,1150,11,7,42,–,–,CC(C)(CC(O)(Cc1cc2ncncc2[nH]1)C(F)(F)F)c1cc(F)ccc1O (racemic)
1400,1300,24,7,26,78,–,CC(C)(CC(O)(Cc1cc2ncncc2[nH]1)C(F)(F)F)c1cc(F)cc2c1OCC2 (racemic)
